MC4R antagonist = human MC4R antagonism in cAMP assay; AID 540295; inhibition, % at 6.5 µM; P32245; MC4R-expressing cells, MTII-stimulated cAMP, LANCE TR-FRET; actives 0.48% (n = 360,000);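 active = inhibition above its plate's cutoff, the mean of tested wells on that plate plus 3 SD, cut at about 29% in these data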
Target sequence (P32245 whole entry, looked up): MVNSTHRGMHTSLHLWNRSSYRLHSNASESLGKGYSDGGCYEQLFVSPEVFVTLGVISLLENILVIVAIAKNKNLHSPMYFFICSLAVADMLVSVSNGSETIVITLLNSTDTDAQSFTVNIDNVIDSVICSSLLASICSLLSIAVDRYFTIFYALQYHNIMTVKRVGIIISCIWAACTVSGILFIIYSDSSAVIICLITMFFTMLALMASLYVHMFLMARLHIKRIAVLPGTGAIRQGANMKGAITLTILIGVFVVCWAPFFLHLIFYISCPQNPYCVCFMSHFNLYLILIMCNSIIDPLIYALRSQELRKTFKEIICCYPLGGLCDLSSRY
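Assay system: U2OS-MC4R stable cell line; Also added: Melanotan II; Technique: Eu-cAMP/anti-cAMP TR-FRET, emission 671 nm; Times: 30-min compound, 1-h challenge, 1-h detection, room temperature.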
MC4R ag barr = agonists of human melanocortin 4 receptor (MC4R) beta-arrestin. actives 0.98% (n = 360,000). P32245. activation, % at 8.9 µM. AID 540308. U2OS MC4R beta-arrestin complementation, luminescence; percent of melanotan II response, DMSO zero;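 active = activation above a per-plate cutoff, the mean activation of sample wells on that plate plus 3 SD, cut at about 8% in these data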
SMARCA2 act = increases SMARCA2 function in MMTV reporter cells; MG213 cells, MMTV-luciferase reporter, dexamethasone, overnight; activation, % at 9.1 µM; actives 1% (n = 370,000); in the data active = activation above about 7.8%
ATG4B inhibitor = inhibitors of human ATG4B cysteine protease. inhibition, % at 8.33 µM. actives 0.51% (n = 340,000). ATG4B cleavage of LC3-PLA2, NBD-HPC fluorescence, 1 h; in the data active = inhibition above about 40%
Target sequence (Q9Y4P1 whole entry, looked up): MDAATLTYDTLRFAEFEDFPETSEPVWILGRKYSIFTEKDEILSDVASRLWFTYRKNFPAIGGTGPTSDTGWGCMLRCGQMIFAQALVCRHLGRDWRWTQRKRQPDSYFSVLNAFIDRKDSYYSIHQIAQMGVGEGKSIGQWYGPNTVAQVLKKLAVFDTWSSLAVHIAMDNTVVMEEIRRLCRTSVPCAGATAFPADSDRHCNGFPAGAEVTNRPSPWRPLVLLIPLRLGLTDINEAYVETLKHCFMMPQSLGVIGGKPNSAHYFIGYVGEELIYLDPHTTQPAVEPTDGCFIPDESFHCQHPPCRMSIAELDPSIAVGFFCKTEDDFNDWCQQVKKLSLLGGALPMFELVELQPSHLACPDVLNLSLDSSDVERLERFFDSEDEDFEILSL
MPTP inh = blocks calcium-induced mitochondrial swelling. isolated mouse mitochondria, Ca2+ swelling absorbance, 30 min. actives 1.4% (n = 360,000). AID 602449. inhibition, % at 10 µM;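 active = inhibition of 50% or more, scaled per plate between neutral and stimulator controls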
SMARCA2 act conf = confirmation of SMARCA2 (BRM) function activators. activation, % at 9.1 µM. AID 652260. shares compounds with SMARCA2 act. actives 30% (n = 3,500). MG213 cells, MMTV-luciferase with dexamethasone, luminescence, overnight; MG213 cells expressing E1A, Rb sequestered; DMSO wells 0%, reference activator 100%;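 active = activation above its plate's cutoff, the mean activation of tested wells plus 3 SD, cut at about 7.9% in these data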
VP16 Luc act = activates GAL4-VP16 luciferase, flagging SMARCA2 activator hits. shares compounds with SMARCA2 act. HEK293 GAL4-VP16 pG5luc reporter, luciferase luminescence; scaled: DMSO wells 0%, SAHA wells 100%. activation, % at 9.1 µM. actives 41% (n = 3,500). AID 686939;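 active = activation above the solvent-only control well mean plus 3 SD, averaged across control plates, cut at about 5.2% in these data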
Of the large screens only hits and unclear results are named; the others gave an inactive call (follow-up assays come after a bar, where shown); ! = not active in a repeat. Most compounds without a hit are left out; they make up all but 4.1% or so of the library.

CCN1CCCC1CNC(=O)c1ccccc1Cl (stereo unspecified)	none
CN(C)c1ccc(-c2noc(C3CCN(S(=O)(=O)c4cccc(C(=O)O)c4)CC3)n2)cc1	SMARCA2 act 9.7 | SMARCA2 act conf inactive | VP16 Luc act inactive
CCOc1ccc(OCc2ccc(C(=O)N3CCc4ccccc4C3)o2)cc1	SMARCA2 act 13 | SMARCA2 act conf inactive | VP16 Luc act inactive
COC(=O)C1=C(C)N(Cc2ccc(C(F)(F)F)cc2)C(=NCc2ccc3c(c2)OCO3)NC1c1ccccc1C(F)(F)F (stereo unspecified)	none (no result: MC4R antagonist, MC4R ag barr, ATG4B inhibitor, MPTP inh)
C=C[C@@]1(C)CC(=O)[C@]2(O)[C@@]3(C)[C@@H](O)CCC(C)(C)[C@@H]3[C@H](O)[C@H](OC(C)=O)[C@@]2(C)O1	SMARCA2 act 20.6 | SMARCA2 act conf 20.7 | VP16 Luc act 25.0
COc1ccc(C2=Nn3c(nnc3C3CCCCC3)SC2)cc1OC	SMARCA2 act 13.7 | SMARCA2 act conf 13.6 | VP16 Luc act 7.3
O=C(CCCCCn1c(=S)[nH]c2cc3c(cc2c1=O)OCO3)N1CCN(c2ccccc2)CC1	none
COC(=O)[C@@]1(C(C)C)N=C(c2cc(OC)c(OC)c(OC)c2)[C@]2(O1)C(=O)N(Cc1cn(Cc3ccccc3)nn1)c1ccc(F)cc12	none (no result: MC4R antagonist, MC4R ag barr, ATG4B inhibitor, MPTP inh)
CC1(c2ccncc2)Nc2ccccc2-c2nc3ccccc3n21 (stereo unspecified)	SMARCA2 act 9.1 | SMARCA2 act conf inactive | VP16 Luc act inactive
NC(=O)c1ccc(C(F)(F)F)n(Cc2ccc(Cl)cc2)c1=O	none
COC(=O)Cc1nnn2c1[C@@H](C)[C@@H](c1ccccc1Br)OC[C@@H]2c1ccccc1	none (no result: MC4R antagonist, MC4R ag barr, ATG4B inhibitor, MPTP inh)
O=C(NCCc1c[nH]c2ccccc12)c1ccc2c(c1)OCO2	SMARCA2 act 9.7 | SMARCA2 act conf 13 | VP16 Luc act 8.1
CCNC(=O)COc1ccc(CC)cc1	SMARCA2 act 8.1 | SMARCA2 act conf 8.0 | VP16 Luc act inactive
CCOC(=O)[C@]12CCCC=C1N(Cc1ccco1)C(=O)[C@H](CC(=O)NCCc1ccccc1OC)C2	SMARCA2 act 8.3 (no result: MC4R antagonist, MC4R ag barr, ATG4B inhibitor) | SMARCA2 act conf inactive | VP16 Luc act inactive
COC(=O)[C@]12C[C@H](CC(=O)NCc3cccc(C(F)(F)F)c3)C(=O)N(Cc3cccc4ccccc34)C1=C[C@H](C1CCCC1)O[C@@H]2C	none (no result: MC4R antagonist, MC4R ag barr, ATG4B inhibitor, MPTP inh)
CSc1ccccc1NC(=O)c1cc(-c2ccc3c(c2)OCO3)on1	MC4R ag barr 12.2, SMARCA2 act 10.4 | SMARCA2 act conf inactive | VP16 Luc act inactive
Cc1ccc(S(=O)(=O)N2CCCC2C(c2ccccc2O)c2cn(C)c3ccccc23)cc1 (stereo unspecified)	none (no result: MC4R antagonist, MC4R ag barr, ATG4B inhibitor, MPTP inh)
COc1cc(NC(=O)COC(=O)CNS(=O)(=O)c2ccc(F)c(F)c2F)cc(OC)c1	none
COc1ccc2c(c1)[C@@]1(NCCc3c1[nH]c1ccc(OC)cc31)C(=O)N2	none (no result: MC4R antagonist, MC4R ag barr, ATG4B inhibitor, MPTP inh)
C=C1C(=O)[C@]23C[C@H]1CC[C@H]2[C@]1(C)[C@@H](OC(C)=O)CC[C@@](C)(C(=O)O)[C@H]1C[C@@H]3O	SMARCA2 act 34 (no result: MC4R antagonist, MC4R ag barr, ATG4B inhibitor) | SMARCA2 act conf 9.1 | VP16 Luc act inactive
O=C(Nc1ccc2c(c1)OCO2)C(=O)c1c[nH]c2ccccc12	SMARCA2 act 9.2 | SMARCA2 act conf inactive | VP16 Luc act 7.7
Cc1ccc(NS(=O)(=O)c2cc(Br)cnc2N)c(Cl)c1	none
Cc1ccc(S(=O)(=O)N/N=C\c2ccc(Cl)c([N+](=O)[O-])c2)cc1	SMARCA2 act 11 | SMARCA2 act conf inactive | VP16 Luc act inactive
COC(=O)[C@]12C[C@H](CC(=O)NCc3cccs3)C(=O)N(CCC3=CCCCC3)C1=C[C@H](C(C)C)O[C@@H]2C1CC1	none (no result: MC4R antagonist, MC4R ag barr, ATG4B inhibitor, MPTP inh)
COC(=O)C1CN(Cc2ccc(F)cc2)CCS(=O)(=O)N1Cc1ccc(OC)cc1 (stereo unspecified)	none (no result: MC4R antagonist, MC4R ag barr, ATG4B inhibitor, MPTP inh)
Cc1ccccc1NC(=O)c1sc(NC(=O)C2CC2)nc1C	SMARCA2 act 8.4 | SMARCA2 act conf inactive | VP16 Luc act inactive
Cc1ccc(-c2cccc(NC(=O)C3C4C=CC(C4)C3C(=O)O)c2)o1 (stereo unspecified)	SMARCA2 act 9.4 | SMARCA2 act conf inactive | VP16 Luc act inactive
CC(=O)N[C@@H]1C[C@@H]2O[C@H](CO)CC[C@@H]2O[C@@H]1CCc1ccc(C#CC2(O)CCCC2)cc1	none (no result: MC4R antagonist, MC4R ag barr, ATG4B inhibitor, MPTP inh)
CCOc1ccccc1Nc1cc2n(c(=O)n1)CCc1cc(OC)c(OC)cc1-2	SMARCA2 act 12 | SMARCA2 act conf 8.8 | VP16 Luc act 7.8
COC(=O)c1ccc(CSc2nc3c(c(=O)n2-c2ccccc2)SCC3)o1	none
COC(=O)C1=C(C)N(Cc2ccc(C(F)(F)F)cc2)C(=NCc2ccccc2C(F)(F)F)NC1c1ccccc1C(F)(F)F (stereo unspecified)	none (no result: MC4R antagonist, MC4R ag barr, ATG4B inhibitor, MPTP inh)
COc1cc(/C=C/C(=O)OCC(=O)NCCc2ccccc2)ccc1OC(F)F	none
O=S1(=O)c2ccc(N3CCSCC3)cc2Oc2ccccc2CN1Cc1cn(Cc2ccc(F)cc2)nn1	none (no result: MC4R antagonist, MC4R ag barr, ATG4B inhibitor, MPTP inh)
O=C(/C=C/c1ccc(Cl)cc1Cl)N1CCc2ccccc21	SMARCA2 act 8.7 | SMARCA2 act conf 8.3 | VP16 Luc act 8.6
CC1=CC(C)=Nc2ccc(C)cc2N1	SMARCA2 act 8.8! | SMARCA2 act conf inactive | VP16 Luc act 11
COC(=O)[C@H]1C[C@@]2(N3CCCCC3)c3ccccc3N(C(=O)OC(C)(C)C)[C@H]2N1C(=O)OC(C)(C)C	none (no result: MC4R antagonist, MC4R ag barr, ATG4B inhibitor, MPTP inh)
Fc1ccc2nc3[nH]c4ccccc4c3nc2c1	SMARCA2 act 12.9 | SMARCA2 act conf 17.3 | VP16 Luc act 12.6
O=c1[nH]c2cc(Cl)cc([N+](=O)[O-])c2c2ccc(Cl)cc12	none (no result: ATG4B inhibitor)
Cc1csc(CN(C)C(=O)CC2C(=O)NCCN2Cc2ccc(Cl)c(F)c2)n1 (stereo unspecified)	none
COc1ccc(OC)c(-c2nnc3n2N=C(c2ccc(OC)c(OC)c2)CS3)c1	SMARCA2 act 11.6 | SMARCA2 act conf 33.5 | VP16 Luc act 16.6
Cn1c2ccccc2c(=O)c2ccc(NCCc3cccs3)cc21	SMARCA2 act 9.0 | SMARCA2 act conf 9.4 | VP16 Luc act 13.9
O=C(NC(=S)NNC(=O)c1ccc(Cl)cc1Cl)c1cccnc1	none
C#CCNC(=O)C[C@H]1C(=O)N(CCc2ccc(Cl)cc2)C2=CCCC[C@@]21C(=O)OCC	none (no result: MC4R antagonist, MC4R ag barr, ATG4B inhibitor, MPTP inh)
c1ccc(-c2cc(-c3nnc4sc(Cc5cccs5)nn34)[nH]n2)cc1	none (no result: MC4R antagonist, MC4R ag barr, ATG4B inhibitor, MPTP inh)
CN(CCCOC(=O)c1cc2ccccc2o1)C1CN(Cc2cn(Cc3ccc([N+](=O)[O-])cc3)nn2)S(=O)(=O)C1 (stereo unspecified)	none (no result: MC4R antagonist, MC4R ag barr, ATG4B inhibitor, MPTP inh)
CCOC(=O)c1sc(N)c(C(=O)OCC)c1C	SMARCA2 act 22 | SMARCA2 act conf inactive | VP16 Luc act 7.5
Nc1ccc(-c2nc3ccc(-c4nc5ccccc5o4)cc3[nH]2)cc1	none
CC1=Nc2cc([N+](=O)[O-])ccc2NC(C)(C)C1	SMARCA2 act 11 | SMARCA2 act conf inactive | VP16 Luc act inactive
COc1ccc(OC)c(CN(CC(F)(F)F)S(=O)(=O)c2ccccc2Br)c1	none (no result: MC4R antagonist, MC4R ag barr, ATG4B inhibitor, MPTP inh)
CSc1ccccc1NC(=O)c1cc(C(C)C)on1	SMARCA2 act 8.0 | SMARCA2 act conf inactive | VP16 Luc act 7.9
O=C(CC1CCCC1)N1CC[C@H]2[C@H](CCCN2Cc2ccc(F)cc2)C1	none (no result: MC4R antagonist, MC4R ag barr, ATG4B inhibitor, MPTP inh)
CCN(CC)C(=O)CC[C@H]1CC[C@]2(CCCN(Cc3ccc(Br)cc3)C2)O1	none (no result: MC4R antagonist, MC4R ag barr, ATG4B inhibitor, MPTP inh)
